Results: ChEMBL document CHEMBL1629614, “Inhibition of methionyl-tRNA synthetase by REP8839 and effects of resistance mutations on enzyme activity” (Antimicrob Agents Chemother, 2009)
Changes are numbered by the printed parent chain. Names may count otherwise.

Legend:
[1] = compound: C=C(F)c1sc(CNCCCNc2cc(=O)c3ccccc3[nH]2)c(C)c1Br; test: Activity of streptococcus aureus MetRS I57N mutant by scintillation proximity assay in presence of tRNA; settings: Staphylococcus aureus
[2] = compound: C=C(F)c1sc(CNCCCNc2cc(=O)c3ccccc3[nH]2)c(C)c1Br; test: Ratio of Kcat to Km for Staphylococcus aureus MetRS I57N mutant in presence of methionine
In short: (§1)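 Purified recombinant S. aureus MetRS (30 nM) was assayed by ATP:PPi exchange at 30°C in Tris pH 8.0 with Mg acetate, KCl and DTT. [32P]PPi was matched to ATP, and ATP or methionine was varied. Time points from 1 to 10 min were quenched with EDTA, separated by PEI-cellulose TLC and read by phosphorimager. Initial rates were fitted to Michaelis-Menten.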

[3] = compound: C=C(F)c1sc(CNCCCNc2cc(=O)c3ccccc3[nH]2)c(C)c1Br; test: Ratio of Kcat to Km for Staphylococcus aureus MetRS I57N mutant in presence of tRNA
In short: (§2)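 Purified recombinant S. aureus MetRS was assayed by tRNA aminoacylation at 30°C for 1 to 7.5 min to obtain initial rates. Buffer was Tris pH 8.0 with Mg acetate, 2.5 mM ATP, KCl, DTT, BSA, [3H]methionine and crude E. coli tRNA. Reactions were EDTA-stopped, and charged tRNA was read by scintillation proximity with polylysine beads at pH 2.0.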

[4] = compound: C=C(F)c1sc(CNCCCNc2cc(=O)c3ccccc3[nH]2)c(C)c1Br; test: Activity of Staphylococcus aureus MetRS I57N mutant by ATP:PPi exchange assay in presence of ATP
In short: (§3)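 Purified S. aureus MetRS (wild type or mutant; E. coli-expressed, ammonium sulfate cut, anion exchange) at 30 nM. ATP:PPi exchange at 30°C in 100 mM Tris-HCl pH 8.0, 5–10 mM Mg acetate, 80 mM KCl, 2.5 mM DTT, [32P]PPi plus cold PPi equal to ATP. Quenched with EDTA over 1–10 min, PEI-cellulose TLC, phosphorimager. Initial velocities versus varied ATP or methionine fit to Michaelis-Menten.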

[5] = compound: C=C(F)c1sc(CNCCCNc2cc(=O)c3ccccc3[nH]2)c(C)c1Br; test: Ratio of Kcat to Km for Staphylococcus aureus MetRS I57N mutant in presence of ATP; in short: as §1
[6] = compound: C=C(F)c1sc(CNCCCNc2cc(=O)c3ccccc3[nH]2)c(C)c1Br; test: Activity of Staphylococcus aureus MetRS I57N mutant by ATP:PPi exchange assay in presence of methionine; in short: as §3
[7] = compound: C=C(F)c1sc(CNCCCNc2cc(=O)c3ccccc3[nH]2)c(C)c1Br; test: Activity of Staphylococcus aureus MetRS V108M mutant by ATP:PPi exchange assay in presence of methionine; in short: as §3
[8] = compound: C=C(F)c1sc(CNCCCNc2cc(=O)c3ccccc3[nH]2)c(C)c1Br; test: Ratio of Kcat to Km for Staphylococcus aureus MetRS V108M mutant in presence of methionine; in short: as §1
[9] = compound: C=C(F)c1sc(CNCCCNc2cc(=O)c3ccccc3[nH]2)c(C)c1Br; test: Ratio of Kcat to Km for Staphylococcus aureus MetRS V108M mutant in presence of tRNA; in short: as §2
[10] = compound: C=C(F)c1sc(CNCCCNc2cc(=O)c3ccccc3[nH]2)c(C)c1Br; test: Ratio of Kcat to Km for Staphylococcus aureus MetRS V108M mutant in presence of ATP; in short: as §1
[11] = compound: C=C(F)c1sc(CNCCCNc2cc(=O)c3ccccc3[nH]2)c(C)c1Br; test: Activity of streptococcus aureus MetRS V108M mutant by scintillation proximity assay in presence of tRNA; settings: Staphylococcus aureus
[12] = compound: C=C(F)c1sc(CNCCCNc2cc(=O)c3ccccc3[nH]2)c(C)c1Br; test: Activity of Staphylococcus aureus MetRS V108M mutant by ATP:PPi exchange assay in presence of ATP; in short: as §3
[13] = compound: C=C(F)c1sc(CNCCCNc2cc(=O)c3ccccc3[nH]2)c(C)c1Br; test: Activity of Staphylococcus aureus MetRS G223C mutant by ATP:PPi exchange assay in presence of ATP; in short: as §3
[14] = compound: C=C(F)c1sc(CNCCCNc2cc(=O)c3ccccc3[nH]2)c(C)c1Br; test: Activity of streptococcus aureus MetRS G223C mutant by scintillation proximity assay in presence of tRNA; settings: Staphylococcus aureus
[15] = compound: C=C(F)c1sc(CNCCCNc2cc(=O)c3ccccc3[nH]2)c(C)c1Br; test: Ratio of Kcat to Km for Staphylococcus aureus MetRS G223C mutant in presence of ATP; in short: as §1
[16] = compound: C=C(F)c1sc(CNCCCNc2cc(=O)c3ccccc3[nH]2)c(C)c1Br; test: Activity of Staphylococcus aureus MetRS G223C mutant by ATP:PPi exchange assay in presence of methionine; in short: as §3
[17] = compound: C=C(F)c1sc(CNCCCNc2cc(=O)c3ccccc3[nH]2)c(C)c1Br; test: Ratio of Kcat to Km for Staphylococcus aureus MetRS G223C mutant in presence of tRNA; in short: as §2
[18] = compound: C=C(F)c1sc(CNCCCNc2cc(=O)c3ccccc3[nH]2)c(C)c1Br; test: Ratio of Kcat to Km for Staphylococcus aureus MetRS G223C mutant in presence of methionine; in short: as §1
[19] = compound: C=C(F)c1sc(CNCCCNc2cc(=O)c3ccccc3[nH]2)c(C)c1Br; test: Activity of Staphylococcus aureus MetRS A247E mutant by ATP:PPi exchange assay in presence of methionine; in short: as §3
[20] = compound: C=C(F)c1sc(CNCCCNc2cc(=O)c3ccccc3[nH]2)c(C)c1Br; test: Ratio of Kcat to Km for Staphylococcus aureus MetRS A247E mutant in presence of tRNA; in short: as §2
[21] = compound: C=C(F)c1sc(CNCCCNc2cc(=O)c3ccccc3[nH]2)c(C)c1Br; test: Activity of Staphylococcus aureus MetRS A247E mutant by ATP:PPi exchange assay in presence of ATP; in short: as §3
[22] = compound: C=C(F)c1sc(CNCCCNc2cc(=O)c3ccccc3[nH]2)c(C)c1Br; test: Ratio of Kcat to Km for Staphylococcus aureus MetRS A247E mutant in presence of methionine; in short: as §1
[23] = compound: C=C(F)c1sc(CNCCCNc2cc(=O)c3ccccc3[nH]2)c(C)c1Br; test: Activity of streptococcus aureus MetRS A247E mutant by scintillation proximity assay in presence of tRNA; settings: Staphylococcus aureus
[24] = compound: C=C(F)c1sc(CNCCCNc2cc(=O)c3ccccc3[nH]2)c(C)c1Br; test: Ratio of Kcat to Km for Staphylococcus aureus MetRS A247E mutant in presence of ATP; in short: as §1
[25] = compound: C=C(F)c1sc(CNCCCNc2cc(=O)c3ccccc3[nH]2)c(C)c1Br; test: Activity of Thermus thermophilus HB8 MetRS by ATP:PPi exchange assay in presence of methionine
[26] = compound: C=C(F)c1sc(CNCCCNc2cc(=O)c3ccccc3[nH]2)c(C)c1Br; test: Activity of Thermus thermophilus HB8 MetRS by ATP:PPi exchange assay in presence of ATP

B1: Methionine--tRNA ligase (Staphylococcus aureus subsp. aureus MW2), Q8NY00 I57N (protein)
chain: MAKETFYITTPIYYPSGNLHIGHAYSTVAGDVIARYKRMQGYDVRYLTGTDEHGQKNQEKAQKAGKTEIEYLDEMIAGIKQLWAKLEISNDDFIRTTEERHKHVVEQVFERLLKQGDIYLGEYEGWYSVPDETYYTESQLVDPQYENGKIIGGKSPDSGHEVELVKEESYFFNISKYTDRLLEFYDQNPDFIQPPSRKNEMINNFIKPGLADLAVSRTSFNWGVHVPSNPKHVVYVWIDALVNYISALGYLSDDESLFNKYWPADIHLMAKEIVRFHSIIWPILLMALDLPLPKKVFAHGWILMKDGKMSKSKGNVVDPNILIDRYGLDATRYYLMRELPFGSDGVFTPEAFVERTNFDLANDLGNLVNRTISMVNKYFDGELPAYQGPLHELDEEMEAMALETVKSYTESMESLQFSVALSTVWKFISRTNKYIDETTPWVLAKDDSQKDMLGNVMAHLVENIRYAAVLLRPFLTHAPKEIFEQLNINNPQFMEFSSLEQYGVLTESIMVTGQPKPIFPRLDSEAEIAYIKESMQPPATEEEKEEIPSKPQIDIKDFDKVEIKAATIINAEHVKKSDKLLKIQVDLDSEQRQIVSGIAKFYTPDDIIGKKVAVVTNLKPAKLMGQKSEGMILSAEKDGVLTLVSLPSAIPNGAVIK
In the case of B1, the Km [1] is reported as 0.93 µM, the kcat [1] is reported as 0.023 s⁻¹ and the kcat/Km [2] is reported as 0.56 µM⁻¹ s⁻¹. The kcat/Km [3] was 0.025 µM⁻¹ s⁻¹, the Km [4] was 820 µM and the kcat/Km [5] was 0.017 µM⁻¹ s⁻¹. It also gave a Km [6] of 25 µM and a kcat [6] of 14 s⁻¹.

B2: Methionine--tRNA ligase (Staphylococcus aureus subsp. aureus MW2), Q8NY00 V108M (protein)
chain: B1 chain with N57I, V108M
With B2 the Km [7] was 140 µM, the kcat [7] was 15 s⁻¹ and the kcat/Km [8] was 0.11 µM⁻¹ s⁻¹. It also gave a kcat/Km [9] of 0.23 µM⁻¹ s⁻¹, a kcat/Km [10] of 0.023 µM⁻¹ s⁻¹ and a Km [11] of 3.2 µM. The kcat [11] was 0.74 s⁻¹ and the Km [12] was 650 µM.

B3: Methionine--tRNA ligase (Staphylococcus aureus subsp. aureus MW2), Q8NY00 G223C (protein)
chain: B1 chain with N57I, G223C
With B3 the Km [13] was 750 µM, the Km [14] was 2.5 µM and the kcat [14] was 0.037 s⁻¹. The kcat/Km [15] was 0.013 µM⁻¹ s⁻¹, the Km [16] was 680 µM and the kcat [16] was 10 s⁻¹. For the same protein, the kcat/Km [17] was 0.015 µM⁻¹ s⁻¹ and the kcat/Km [18] was 0.01 µM⁻¹ s⁻¹.

B4: Methionine--tRNA ligase (Staphylococcus aureus subsp. aureus MW2), Q8NY00 A247E (protein)
chain: B1 chain with N57I, A247E
B4 gave a Km [19] of 220 µM, a kcat [19] of 11 s⁻¹ and a kcat/Km [20] of 0.044 µM⁻¹ s⁻¹. The Km [21] was 1140 µM, the kcat/Km [22] was 0.05 µM⁻¹ s⁻¹ and the Km [23] was 1.3 µM. The kcat [23] was 0.057 s⁻¹ and the kcat/Km [24] was 0.01 µM⁻¹ s⁻¹.

B5: Methionine--tRNA ligase (Thermus thermophilus (strain HB8 / ATCC 27634 / DSM 579)), P23395 (protein)
chain: MEKVFYVTTPIYYVNAEPHLGHAYTTVVADFLARWHRLDGYRTFFLTGTDEHGETVYRAAQAAGEDPKAFVDRVSGRFKRAWDLLGIAYDDFIRTTEERHKKVVQLVLKKVYEAGDIYYGEYEGLYCVSCERFYTEKELVEGLCPIHGRPVERRKEGNYFFRMEKYRPWLQEYIQENPDLIRPEGYRNEVLAMLAEPIGDLSISRPKSRVPWGIPLPWDENHVTYVWFDALLNYVSALDYPEGEAYRTFWPHAWHLIGKDILKPHAVFWPTMLKAAGIPMYRHLNVGGFLLGPDGRKMSKTLGNVVDPFALLEKYGRDALRYYLLREIPYGQDTPVSEEALRTRYEADLADDLGNLVQRTRAMLFRFAEGRIPEPVAGEELAEGTGLAGRLRPLVRELKFHVALEEAMAYVKALNRYINEKKPWELFKKEPEEARAVLYRVVEGLRIASILLTPAMPDKMAELRRALGLKEEVRLEEAERWGLAEPRPIPEEAPVLFPKKEAKVEAKPKEEAWIGIEDFAKVELRVAEVLAAEKHPNADRLLVLRLSLGNEERTVVSGIAKWYRPEELVGKKVVLVANLKPAKLRGIESQGMILAAQEGEALALVTVEGEVPPGAVVK
B5 gave a Km [25] of 18 µM and a Km [26] of 180 µM.
